In article PMC11341692 (Nature Communications, 2024):

Test system: NET formation in human peripheral blood neutrophils
Test: MPO-ANCA-IC-induced NET formation in primed human peripheral blood neutrophils
Assay type: cell-based
Conditions: for MPO-ANCA-IC-induced NET formation: avacopan 0.1 and 1 µM
In short: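 Neutrophils isolated with Polymorphprep from the blood of healthy volunteers (n = 3). Cells were pretreated 15 min with an NE inhibitor (0, 50, 500 µM) or a C5aR inhibitor (0, 0.1, 1 µM), then primed with 5 ng/ml TNF-α or 100 ng/ml C5a for 15 min at 37 °C. They were seeded on MPO-ANCA-IC-coated chambers at 5 × 10^5/well for 3–4 h at 37 °C, then PFA-fixed and stained for CD15, Cit-H3 and DAPI. DAPI-positive DNA area per neutrophil was taken from three random images per well.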

Structure (SMILES) | MPO-ANCA-IC-induced NET formation (C5a-primed neutrophils) | MPO-ANCA-IC-induced NET formation (TNF-α-primed neutrophils) | DAPI-positive DNA area per neutrophil (TNF-α + MPO-ANCA-IC, sivelestat 0, 50, and 500 µM) | Neutrophil swelling (fold change) (TNF-α + MPO-ANCA-IC, sivelestat 500 µM)
Cc1ccc(NC(=O)[C@H]2CCCN(C(=O)c3c(C)cccc3F)[C@H]2c2ccc(NC3CCCC3)cc2)cc1C(F)(F)F [Avacopan, avacopan] | suppressed | but not in TNF-α-primed neutrophils | – | –
CC(C)(C)C(=O)Oc1ccc(S(=O)(=O)Nc2ccccc2C(=O)NCC(=O)O)cc1 [Sivelestat] | – | – | reduced by sivelestat dose-dependently and significantly | significantly suppressed
